# Test results reported in ChEMBL document CHEMBL4819012, “Discovery of novel 2-aryl-3-sulfonamido-pyridines (HoAns) as microtubule polymerization inhibitors with potent antitumor activities” (Eur J Med Chem, 2021).
# Calls of active or inactive are those of the source. The calls are words filed in the database; no cut-off is given here.
# Assays:
# RKO [1] = assay: Antiproliferative activity against human RKO cells assessed as inhibition of cell proliferation measured after 24 hrs by crystal violet staining based colony-formation assay; assay type: functional; conditions: dose 0.125-1 µM
# Outline: (§1)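 RKO or SW620 cells plated at 1000 cells/well overnight, exposed to 0.125–1 µM for 24 h, then grown 10 days in fresh medium. Colonies fixed in methanol 15 min, stained with 0.1% crystal violet 30 min, photographed; colonies of more than 50 cells counted.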
# SW-620 [2] = assay: Antiproliferative activity against human SW-620 cells assessed as inhibition of cell proliferation measured after 24 hrs by crystal violet staining based colony-formation assay; assay type: functional; conditions: dose 0.125-1 µM; outline: as §1
# [3] = target: T1, Tubulin beta (Homo sapiens) (UniProt P68371+Q9H4B7+Q13509+P04350+Q3ZCM7+P07437+Q13885+Q9BVA1+Q9BUF5+A6NNZ2); assay: Inhibition of N,N'-Ethylenebis(iodoacetamide) binding to beta tubulin in human SW-620 cells preincubated for 2 hrs followed by addition of EBI and measured after 2 hrs by western blot assay; assay type: cell-based; conditions: dose 10-40 µM
# Outline: (§2)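 SW620 cells (5×10^5 per well) pretreated for 2 h with 10, 20 or 40 μM of test agent or DMSO, then given 100 μM EBI for 2 h. Lysed in SDS loading buffer. β-tubulin and β-tubulin–EBI adduct bands resolved by western blot probed with anti-β-tubulin.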
# RKO [4] = assay: Induction of cell cycle arrest in human RKO cells assessed as accumulation of cells in G1 phase at 0.5 uM measured after 24 hrs by PI staining based flow cytometry method (reference value: 39.54%); assay type: functional
# SW-620 [5] = assay: Induction of cell cycle arrest in human SW-620 cells assessed as accumulation of cells in G1 phase at 0.5 uM measured after 24 hrs by PI staining based flow cytometry method (reference value: 40.06%); assay type: functional
# SW-620 [6] = assay: Induction of cell cycle arrest in human SW-620 cells assessed as accumulation of cells in G2 phase at 0.5 uM measured after 24 hrs by PI staining based flow cytometry method (reference value: 13.83%); assay type: functional
# PANC-1 [7] = assay: Induction of cell cycle arrest in human PANC-1 cells assessed as accumulation of cells in G1 phase at 0.5 uM measured after 24 hrs by PI staining based flow cytometry method (reference value: 31.35%); assay type: functional
# PANC-1 [8] = assay: Induction of cell cycle arrest in human PANC-1 cells assessed as accumulation of cells in S phase at 0.5 uM measured after 24 hrs by PI staining based flow cytometry method (reference value: 65%); assay type: functional
# PANC-1 [9] = assay: Induction of cell cycle arrest in human PANC-1 cells assessed as accumulation of cells in G2 phase at 0.5 uM measured after 24 hrs by PI staining based flow cytometry method (reference value: 3.63%); assay type: functional
# RKO [10] = assay: Induction of cell cycle arrest in human RKO cells assessed as reduction in Cyclin B1 expression at 0.5 to 1 uM measured after 24 hrs by western blot assay; assay type: functional, cell-based; conditions: dose 0.5-1 µM
# Outline: (§3)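 RKO or SW620 cells (4×10^5–5×10^5 per well) exposed to 0.5 or 1 μM or DMSO for 24 h. Lysed in SDS loading buffer, boiled, run on 8–15% SDS-PAGE and moved to PVDF. Blocked in 5% milk, probed overnight at 4 °C with anti-Cdc2 or anti-cyclin B1 (1:1000), β-actin as reference. HRP secondary and ECL detection. Done at least three times.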
# RKO [11] = assay: Induction of apoptosis in human RKO cells assessed as viable cells at 0.5 uM measured after 24 hrs by PI/Annexin V staining based flow cytometry assay (reference value: 96.6%); assay type: functional; conditions: read-out: Activity
# RKO [12] = assay: Induction of apoptosis in human RKO cells assessed as early apoptotic cells at 0.5 uM measured after 24 hrs by PI/Annexin V staining based flow cytometry assay (reference value: 2.58%); assay type: functional
# RKO [13] = assay: Induction of apoptosis in human RKO cells assessed as late apoptotic cells at 0.5 uM measured after 24 hrs by PI/Annexin V staining based flow cytometry assay (reference value: 0.81%); assay type: functional
# SW-620 [14] = assay: Induction of apoptosis in human SW-620 cells assessed as early apoptotic cells at 0.5 uM measured after 24 hrs by PI/Annexin V staining based flow cytometry assay (reference value: 2.41%); assay type: functional
# SW-620 [15] = assay: Induction of apoptosis in human SW-620 cells assessed as necrotic cells at 0.5 uM measured after 24 hrs by PI/Annexin V staining based flow cytometry assay (reference value: 0.03%); assay type: functional
# SW-620 [16] = assay: Induction of apoptosis in human SW-620 cells assessed as increase in ROS levels at 0.25 uM measured after 24 hrs by DCFH-DA staining based flow cytometry method relative to control; assay type: functional
# Outline: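 Cells at 5×10^5 per well exposed to 0.25 or 0.5 µM for 24 h, then loaded with 5 µM DCFH-DA in serum-free medium 30 min at 37 °C; washed, harvested, read by flow cytometry (ex 488/em 525 nm). ROS given as ratio of treated to control; at least three experiments.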
# [17] = Toxicity against Athymic nude mouse xenografted with SW-620 cells assessed as toxicity in heart at 25 mg/kg per two days, po measured after 20 days; assay type: organism-based; conditions: in vivo, 480 h, time 20 day
# Outline: (§4)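 At the end of the 20-day oral SW620 xenograft study (25 mg/kg every 2 days, n = 6), heart, liver, spleen, lung and kidney were fixed in 4% paraformaldehyde and embedded in paraffin. 4 μm sections stained with Mayer hematoxylin 5 min and eosin-phloxine 2 min, then examined by light microscopy.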
# [18] = Toxicity against Athymic nude mouse xenografted with SW-620 cells assessed as toxicity in lung at 25 mg/kg per two days, po measured after 20 days by H and E staining method; assay type: organism-based; conditions: in vivo, 480 h, time 20 day; outline: as §4
# [19] = Toxicity against Athymic nude mouse xenografted with SW-620 cells assessed as toxicity in kidney at 25 mg/kg per two days, po measured after 20 days by H and E staining method; assay type: organism-based; conditions: in vivo, 480 h, time 20 day; outline: as §4
# SW-620 [20] = assay: Induction of cell cycle arrest in human SW-620 cells assessed as reduction in cdc2 expression at 0.5 to 1 uM measured after 24 hrs by western blot assay; assay type: functional, cell-based; conditions: dose 0.5-1 µM; outline: as §3
# [21] = Inhibition of tubulin polymerization assessed as morphology changes from fusiform to roud at 1 uM measured 24 hrs by DAPI staining based immunoflourescence assay relative to ABT-751
# PLC-PRF-5 = assay: Antiproliferative activity against human PLC-PRF-5 cells assessed as cell viability measured after 72 hrs by MTS method; assay type: functional, cell-based; conditions: PLC-PRF-5, 72 h
# Outline: (§5)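 Log-phase cells plated at 5×10^3–6×10^3 per well for 24 h, then given graded compound concentrations in fresh medium for 72 h, five replicate wells. Medium replaced with medium containing 10% MTS, 30 min or more at 37 °C in dark; OD 490 nm read. IC50 by nonlinear regression; mean ± SD of at least three experiments.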
# A549 = assay: Antiproliferative activity against human A549 cells assessed as cell viability measured after 72 hrs by MTS method; assay type: functional, cell-based; conditions: A549, 72 h; outline: as §5
# [22] = target: T1, Tubulin beta (Homo sapiens); assay: Inhibition of N,N'-Ethylenebis(iodoacetamide) binding to beta tubulin in human SW-620 cells at 20 to 40 uM preincubated for 2 hrs followed by addition of EBI and measured after 2 hrs by western blot assay; assay type: cell-based; conditions: dose 20-40 µM; outline: as §2
compound,measurement,setting,value
COc1ccc(S(=O)(=O)Nc2cccnc2-c2ccc(C#N)c(F)c2)cc1,Activity,RKO [1],Dose-Dependent Effect
same,Activity,SW-620 [2],Dose-Dependent Effect
same,inhibition,[3],Dose-Dependent Effect
same,Activity,RKO [4],36.95%
same,Activity,SW-620 [5],38.03%
same,Activity,SW-620 [6],14.44%
same,Activity,PANC-1 [7],34.22%
same,Activity,PANC-1 [8],50.11%
same,Activity,PANC-1 [9],15.67%
same,Activity,RKO [10],Active
same,viability at 0.5 µM,RKO [11],74.5%
same,Activity,RKO [12],24.47%
same,Activity,RKO [13],1.04%
same,Activity,SW-620 [14],6.66%
same,Activity,SW-620 [15],0.06%
same,fold change (FC),SW-620 [16],1.5
same,Activity,[17],Non-Toxic
same,Activity,[18],Non-Toxic
same,Activity,[19],Non-Toxic
same,Activity,SW-620 [20],Active
same,inhibition,[21],Active
COc1ccc(S(=O)(=O)Nc2cccnc2Nc2ccc(O)cc2)cc1 [ABT-751],IC50,PLC-PRF-5,792 nM
same,IC50,A549,1380 nM
same,inhibition,[22],Dose-Dependent Effect
